This is an account of results in ChEMBL document CHEMBL4261557, “MAO inhibitory activity of bromo-2-phenylbenzofurans: synthesis, in vitro study, and docking calculations” (Medchemcomm, 2017).

The target in data set [1] is T1, Amine oxidase [flavin-containing] A (Homo sapiens, UniProt P21397).
T1 sequence (P21397 whole entry): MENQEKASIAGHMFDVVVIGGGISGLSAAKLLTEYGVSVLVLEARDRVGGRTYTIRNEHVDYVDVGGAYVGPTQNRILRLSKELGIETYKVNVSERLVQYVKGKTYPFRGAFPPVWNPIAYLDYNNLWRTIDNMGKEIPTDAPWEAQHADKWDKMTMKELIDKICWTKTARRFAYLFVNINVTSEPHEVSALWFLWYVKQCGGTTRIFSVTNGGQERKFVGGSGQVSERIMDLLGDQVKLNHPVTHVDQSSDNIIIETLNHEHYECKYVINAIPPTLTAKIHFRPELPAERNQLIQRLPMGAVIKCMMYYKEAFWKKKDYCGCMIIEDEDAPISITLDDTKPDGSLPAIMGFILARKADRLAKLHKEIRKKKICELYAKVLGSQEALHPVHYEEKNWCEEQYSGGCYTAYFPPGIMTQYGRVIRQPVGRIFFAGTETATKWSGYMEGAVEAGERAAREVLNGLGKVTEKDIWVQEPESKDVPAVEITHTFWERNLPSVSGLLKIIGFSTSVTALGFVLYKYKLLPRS
Briefly: Inhibition of recombinant human MAO-A expressed in baculovirus infected insect cells assessed as reduction in H2O2 production using p-tyramine as substrate pretreated for 15 mins followed by substrate addition and measured over 15 mins by Amplex red reagent based fluorimetric assay.

Data set [2] deals with T2, Amine oxidase [flavin-containing] B (Homo sapiens, UniProt P27338).
T2 sequence (P27338 whole entry): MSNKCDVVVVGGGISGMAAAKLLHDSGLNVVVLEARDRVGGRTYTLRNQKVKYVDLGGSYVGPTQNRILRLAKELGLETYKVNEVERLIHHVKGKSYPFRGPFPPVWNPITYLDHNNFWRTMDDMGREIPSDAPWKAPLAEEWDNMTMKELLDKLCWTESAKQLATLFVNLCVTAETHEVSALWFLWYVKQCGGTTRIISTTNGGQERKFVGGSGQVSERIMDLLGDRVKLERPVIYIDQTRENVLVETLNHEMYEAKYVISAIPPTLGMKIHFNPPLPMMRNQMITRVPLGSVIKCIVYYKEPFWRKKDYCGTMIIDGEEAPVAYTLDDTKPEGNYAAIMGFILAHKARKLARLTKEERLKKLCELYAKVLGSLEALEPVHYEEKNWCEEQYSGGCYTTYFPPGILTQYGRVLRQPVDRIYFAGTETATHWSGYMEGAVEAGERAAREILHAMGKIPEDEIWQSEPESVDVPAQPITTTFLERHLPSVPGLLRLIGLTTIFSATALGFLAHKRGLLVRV
As to the kind of experiment: biochemical.

The species named for a further data set is Homo sapiens. Briefly: Selectivity index, ratio of IC50 for recombinant human MAO-A expressed in baculovirus infected insect cells to IC50 for recombinant human MAO-B expressed in baculovirus infected insect cells. Summed up:
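Ratio of IC50 against hMAO-A to IC50 against hMAO-B, both measured by the Amplex Red/p-tyramine fluorimetric assay with recombinant enzymes from insect cells.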

The test system of another data set is SH-SY5Y. Briefly: Cytotoxicity against human SH-SY5Y cells assessed as reduction in cell viability at 1 to 10 uM after 24 hrs by MTT assay. The format is cell-based. In short, it runs like this: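 SH-SY5Y neuroblastoma cells seeded at 1.106 mL–1, incubated overnight, then exposed 24 h to compound at 1 or 10 μM in 1% DMSO; 1% DMSO as negative control. MTT (5 mg ml–1 in PBS, 10%) added for 2 h at 37 °C, crystals dissolved in DMSO, absorbance 540 nm; viability = treated/control absorbance × 100. Mean ± S.E.M., ≥5 cultures.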

Data set [3] deals with T1, Amine oxidase [flavin-containing] A. As to the kind of experiment: Inhibition of recombinant human MAO-A expressed in baculovirus infected insect cells assessed as reduction in H2O2 production at 100 uM using p-tyramine as substrate pretreated for 15 mins followed by substrate addition and measured over 15 mins by Amplex red reagent based fluorimetric assay relative to control. Conditions: 0.25 h.

The target in data set [4] is T2, Amine oxidase [flavin-containing] B. Briefly: Inhibition of recombinant human MAO-B expressed in baculovirus infected insect cells assessed as reduction in H2O2 production at 100 uM using p-tyramine as substrate pretreated for 15 mins followed by substrate addition and measured over 15 mins by Amplex red reagent based fluorimetric assay relative to control. The note with it: 0.25 h. In short, it runs like this:
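hMAO-B from baculovirus-infected BTI-TN-5B1-4 insect cells, 7.5 μg protein, matched to 165 pmol p-tyramine/min. Preincubated with inhibitor in 0.05 M phosphate buffer pH 7.4, 15 min at 37 °C. Started with 200 μM Amplex Red, 1 U mL–1 HRP, 1 mM p-tyramine (final). Fluorescence (ex 545/em 590 nm) over 15 min at 37 °C, minus no-enzyme background; percent inhibition at 100 μM.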

Broadly, the IC50 is the concentration at which inhibition is half-maximal. For `Brc1ccccc1-c1cc2ccccc2o1`, the IC50 in data set [1] amounted to 8.12 µM; in data set [2], 1.13 µM. The Ratio IC50 in the data set filed under Homo sapiens amounted to 7.2. In the data set with SH-SY5Y, the Activity entry is “Non-Toxic”.
As to `Brc1ccc(-c2cc3ccccc3o2)cc1`, the IC50 was more than 100 µM in data set [1] and 0.34 µM in data set [2]. Besides, the Ratio IC50 in the data set filed under Homo sapiens is more than 294. Moreover, the Activity result with SH-SY5Y is reported as “Non-Toxic”.
One may read the inhibition as the change of the read-out against control, counted positive when it falls. In the case of `Cc1cccc2cc(-c3ccc(Br)cc3)oc12`, the IC50 in data set [1] came to 100 µM; in data set [2] it was 0.95 µM. Also, in data set [3], the inhibition at 100 µM was 46.8%. The Ratio IC50 in the data set filed under Homo sapiens came to 95.2. For the same molecule, the Activity entry in the data set on SH-SY5Y is “Non-Toxic”.
Turning to `Cc1cccc2cc(-c3ccccc3Br)oc12`, the IC50 in data set [1] worked out at 100 µM; in data set [2], 9.68 µM. Moreover, in data set [3], the inhibition at 100 µM stood at 44.8%. For the same molecule, the Ratio IC50 in the data set listed under Homo sapiens is 11.5. Also, the Activity entry with SH-SY5Y is “Non-Toxic”.
Turning to `c1ccc(-c2cc3ccccc3o2)cc1`, the IC50 in data set [1] and in data set [2] was more than 100 µM throughout. For the same molecule, the Activity result in the data set with SH-SY5Y is “Non-Toxic”.
As for `Cc1cccc2cc(-c3ccccc3)oc12`, the IC50 in data set [1] was 100 µM; in data set [2] it was 10.7 µM. Besides, in data set [3], the inhibition at 100 µM was 53.9%. In the data set listed under Homo sapiens, the Ratio IC50 amounted to 9.3. Besides, in the data set on SH-SY5Y, the Activity result was “Non-Toxic”.
For `Brc1cccc(-c2cc3ccccc3o2)c1`, in that order: 100 µM, 1.17 µM, 51%, 85.5 and “Non-Toxic”.
As for `Cc1ccc2oc(-c3ccccc3Br)cc2c1`, the IC50 in data set [1] was determined as 11 µM; in data set [2], 0.2 µM. Moreover, in the data set listed under Homo sapiens, the Ratio IC50 was determined as 55. Further, the Activity entry with SH-SY5Y was “Non-Toxic”.
On to `Cc1ccc2oc(-c3cccc(Br)c3)cc2c1`, for which the IC50 in data set [1] is more than 100 µM; in data set [2], 0.25 µM. In the data set listed under Homo sapiens, the Ratio IC50 was more than 400. Moreover, the Activity result in the data set on SH-SY5Y is “Non-Toxic”.
For `Cc1cccc2cc(-c3cccc(Br)c3)oc12`, in that order: more than 100 µM, 3.98 µM, more than 25.2 and “Non-Toxic”.
As for `Cc1ccc2oc(-c3ccc(Br)cc3)cc2c1`, the IC50 in data set [1] was more than 100 µM; in data set [2], 100 µM. Besides, in data set [4], the inhibition at 100 µM was determined as 46.1%. Further, the Activity entry with SH-SY5Y is “Non-Toxic”.
Take `Cc1ccc2oc(-c3ccccc3)cc2c1`: the IC50 in data set [1] was more than 100 µM; in data set [2], 0.88 µM. The Ratio IC50 in the data set listed under Homo sapiens is more than 114. The Activity entry with SH-SY5Y is recorded as “Non-Toxic”.
